Source: ChEMBL document CHEMBL3739335, “Phosphonooxymethyl Prodrug of Triptolide: Synthesis, Physicochemical Characterization, and Efficacy in Human Colon Adenocarcinoma and Ovarian Cancer Xenografts” (J Med Chem, 2015)
Activity calls are given as the source filed them. No cut-off for these calls is given here.

Legend:
[1] = Stability of the compound in simulated gastric fluid assessed as compound remaining after 2 hrs by HPLC analysis
[2] = test system: Mus musculus; assay: Toxicity in athymic nude mouse xenografted with human A2780 cells assessed as mortality at 0.6 to 0.9 mg/kg, po administered for 30 days; format: organism-based; settings: in vivo, 720 h
Summary of the method: (§1)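 Female athymic nude mice, 7–9 weeks old, received 2.5 × 10^6 A2780 cells subcutaneously in the flank in 50% Matrigel/RPMI 1640. Mice were randomized at a mean tumor volume of 188 mm3, 10 per group. Daily oral gavage in USP saline (0.2 mL) for 30 days, dosed on group-mean body weight. Clinical signs, survival and body weights were recorded.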

[3] = Chemical stability of the compound in buffer assessed as compound remaining at pH 2 after 24 hrs by HPLC analysis; format: physicochemical; settings: read-out: Stability
[4] = test system: HT-29; assay: Antitumor activity against human HT-29 cells xenografted in athymic nude mouse at 0.3 to 0.9 mg/kg, ip qd administered for 28 days; format: functional, organism-based
Summary of the method: (§2)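 Female athymic nude mice, 7–9 weeks, implanted s.c. on right flank with 1.74 × 10^6 HT-29 cells (ATCC, mycoplasma/rodent-pathogen tested) in 50% Matrigel/50% McCoy's 5A; randomized at mean tumor 110 mm3, 10/group. IP dosing in USP saline, 0.2 mL, over a 28-day treatment period. Tumor volume by caliper (L × W2/2) at least twice weekly, tumor weight at necropsy, survival, body weight.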

[5] = Chemical stability of the compound in buffer assessed as pseudo-first-order rate constant at 60 degC at pH 7.4 by Arrhenius plot analysis; format: physicochemical
[6] = Chemical stability of the compound in buffer assessed as pseudo-first-order rate constant at 50 degC at pH 7.4 by Arrhenius plot analysis; format: physicochemical
[7] = Chemical stability of the compound in buffer assessed as compound remaining at pH 7.4 after 1 hr by HPLC analysis; format: physicochemical; settings: read-out: Stability
[8] = Chemical stability of the compound in buffer assessed as compound remaining at pH 6 after 1 hr by HPLC analysis; format: physicochemical; settings: read-out: Stability
[9] = Chemical stability of the compound in buffer assessed as compound remaining at pH 9 after 8 hrs by HPLC analysis; format: physicochemical; settings: read-out: Stability
[10] = biological target: T1, alkaline phosphatase (Bos taurus, UniProt P09487); assay: Half life of the compound in glycine buffer assessed as bovine intestinal mucosal alkaline phosphatase-mediated compound degradation at pH 9.8; format: ADME; settings: cattle
T1 sequence (P09487 whole entry): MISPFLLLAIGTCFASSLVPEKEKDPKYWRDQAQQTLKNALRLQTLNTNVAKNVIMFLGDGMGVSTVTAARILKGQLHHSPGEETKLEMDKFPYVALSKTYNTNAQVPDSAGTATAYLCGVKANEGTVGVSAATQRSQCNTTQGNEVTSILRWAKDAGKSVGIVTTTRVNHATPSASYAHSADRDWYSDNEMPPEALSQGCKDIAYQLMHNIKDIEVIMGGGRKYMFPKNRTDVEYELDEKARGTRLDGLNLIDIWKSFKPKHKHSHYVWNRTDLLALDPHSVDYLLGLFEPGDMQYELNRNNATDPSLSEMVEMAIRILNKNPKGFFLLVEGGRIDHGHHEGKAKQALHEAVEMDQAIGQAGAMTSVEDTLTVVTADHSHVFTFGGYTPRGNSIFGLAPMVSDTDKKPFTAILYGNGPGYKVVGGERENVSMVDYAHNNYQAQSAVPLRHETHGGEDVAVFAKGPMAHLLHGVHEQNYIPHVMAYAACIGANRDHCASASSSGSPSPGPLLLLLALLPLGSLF
Summary of the method: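 Conversion in glycine buffer pH 9.8 with alkaline phosphatase from bovine intestinal mucosa; loss of compound and formation of triptolide followed, first-order fit for half-life. Control run in same buffer without enzyme for 1 h.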

[11] = test system: Mus musculus; assay: Toxicity in athymic nude mouse xenografted with human HT-29 cells assessed as mortality at 0.9 mg/kg, ip administered for 2 weeks; format: organism-based; settings: in vivo, 336 h
[12] = Chemical stability of the compound in buffer assessed as compound remaining at pH 4 after 4 hrs by HPLC analysis; format: physicochemical; settings: read-out: Stability
[13] = test system: HT-29; assay: Antitumor activity against human HT-29 cells xenografted in athymic nude mouse at 0.9 mg/kg, ip qd administered for 4 weeks; format: functional, organism-based
Summary of the method: as §2

[14] = Chemical stability of the compound in buffer assessed as compound remaining at pH 1 after 8 hrs by HPLC analysis; format: physicochemical; settings: read-out: Stability
[15] = Half life of the compound in buffer at 25 degC at pH 7.4; format: ADME
Summary of the method: (§3)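 Pseudo-first-order kobsd at each temperature was fitted to an Arrhenius plot, which was extrapolated to 25 and 4 °C. t1/2 and t90 (time for 10% loss) were calculated from the extrapolated kobsd.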

[16] = Stability of the compound in simulated gastric fluid assessed as compound remaining after 1 hr by HPLC analysis
[17] = test system: Mus musculus; assay: Toxicity in athymic nude mouse xenografted with human A2780 cells assessed as moribund condition at 1.2 mg/kg, po administered for 30 days; format: organism-based; settings: in vivo, 720 h
Summary of the method: as §1

[18] = Chemical stability of the compound in buffer assessed as compound remaining at pH 7.4 after 8 hrs by HPLC analysis; format: physicochemical; settings: read-out: Stability
[19] = test system: HT-29; assay: Antitumor activity against human HT-29 cells xenografted in athymic nude mouse at 0.9 mg/kg, ip qd administered for 2 weeks followed by 3 times per week; format: functional, organism-based
Summary of the method: as §2

[20] = Chemical stability of the compound in buffer assessed as compound remaining at pH 9 after 1 hr by HPLC analysis; format: physicochemical; settings: read-out: Stability
[21] = Shelf life of the compound in buffer assessed as time for 10% loss of compound at 25 degC at pH 7.4; format: physicochemical
Summary of the method: as §3

[22] = Stability of the compound in simulated intestinal fluid assessed as compound remaining at pH 7.5 after 24 hrs by HPLC analysis; format: ADME; settings: read-out: Stability
Summary of the method: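 Drug incubated in simulated gastric fluid or simulated intestinal fluid and sampled at 0, 1, 2, 4, 8 and 24 h. Percent remaining was measured by reversed-phase C18 HPLC with photodiode-array detection, using a 20-min gradient of 10–70% acetonitrile against 10 mM sodium phosphate buffer at pH 7.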

[23] = test system: Mus musculus; assay: Toxicity in athymic nude mouse xenografted with human HT-29 cells assessed as mortality at 0.9 mg/kg, ip administered for 4 weeks; format: organism-based; settings: in vivo, 672 h
Summary of the method: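 Female athymic nude mice, 7–9 weeks old, received 1.74 × 10^6 HT-29 cells subcutaneously in the right flank in 50% Matrigel/McCoy's 5A. Randomized at 110 mm3, 10 per group. Intraperitoneal dosing in USP saline (0.2 mL) over a 28-day period on the stated schedule. Body weights were taken twice weekly; clinical signs and survival were recorded.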

[24] = biological target: T2, Alkaline phosphatase, tissue-nonspecific isozyme (Bos taurus, UniProt P09487); assay: Prodrug conversion in glycine buffer assessed as bovine intestinal mucosal alkaline phosphatase-mediated triptolide and formaldehyde formation at pH 9.8; format: ADME; settings: cattle, isolated protein
T2 sequence (P09487 whole entry): T1 sequence (P09487 whole entry)

[25] = Chemical stability of the compound in buffer assessed as pseudo-first-order rate constant at 25 degC at pH 7.4 by Arrhenius plot analysis; format: physicochemical
Summary of the method: as §3

[26] = Chemical stability of the compound in buffer assessed as compound remaining at pH 6 after 24 hrs by HPLC analysis; format: physicochemical; settings: read-out: Stability

SMILES: CC(C)[C@]12O[C@H]1[C@@H]1O[C@]13[C@]1(O[C@H]1C[C@H]1C4=C(CC[C@@]13C)C(=O)OC4)[C@@H]2OCOP(=O)([O-])[O-].[Na+].[Na+] [MINNELIDE]
- remaining at 2 h [1]: 85%
- Activity [2]: Toxic
- remaining at 24 h [3]: 83%
- Activity [4]: Active
- K [5]: 0.002482 h⁻¹
- K [6]: 0.001052 h⁻¹
- remaining at 1 h [7]: 100%
- remaining at 1 h [8]: 100%
- remaining at 8 h [9]: 100%
- half-life [10]: 2 min
- Activity [11]: Toxic
- remaining at 4 h [12]: 100%
- Activity [13]: Active
- remaining at 8 h [14]: 39%
- t1/2 [15]: 0.92 yr
- remaining at 1 h [16]: 93%
- Activity [17]: Toxic
- remaining at 8 h [18]: 100%
- Activity [19]: Active
- remaining at 1 h [20]: 100%
- Time [21]: 0.14 yr
- remaining at 24 h [22]: 99%
- Activity [23]: Toxic
- Drug metabolism [24]: metabolite_detected
- K [25]: 8.6 ×10⁻⁵ /hr
- remaining at 24 h [26]: 99%
